Measured values taken from ChEMBL document CHEMBL2406988, “Inhibition of the human proteasome by imidazoline scaffolds” (J Med Chem, 2013).
≈ marks a conversion by molar mass, not a printed value. Calls of active or inactive are those of the source. No cut-off for these calls is given here.

Key:
[1] = Inhibition of chymotryptic-like activity of human 20S proteasome using Suc-LLVY-AMC as substrate measured every min over 30 mins by fluorescence assay
THP-1 [2] = assay: Cytotoxicity against wild type human THP1 cells assessed as cell viability at 10 uM after 72 hrs by MTS assay relative to vehicle-treated control; assay type: functional; settings: THP-1, 72 h, read-out: Activity
In short: (§1)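 THP-1 cells in RPMI-1640 with 10% FBS, penicillin/streptomycin, 1 mM sodium pyruvate and 0.2 mM L-glutamine at 37°C, 5% CO2. […] Compound in DMSO, final 10 μM, 0.5% DMSO, 72 h. MTS (CellTiter 96 AQueous One) read at 490 nm, background-subtracted, as % of vehicle.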

THP-1 [3] = assay: Cytotoxicity against bortezomib-resistant human THP1 cells assessed as cell viability at 10 uM after 72 hrs by MTS assay relative to vehicle-treated control; assay type: functional; settings: for viability at 10 µM: THP-1, 72 h, read-out: Activity; in short: as §1
[4] = Inhibition of 20S proteasome (unknown origin); parameters: species or system Homo sapiens
THP-1 [5] = assay: cells; settings: Homo sapiens, THP-1, 72 h, read-out: Activity
THP-1 [6] = assay: Cytotoxicity against wild type human THP1 cells assessed as cell viability at 0.5 uM after 72 hrs by MTS assay relative to vehicle-treated control; settings: THP-1, 72 h, read-out: Activity
[7] = Inhibition of NFkappaB-mediated gene transcription in human HeLa cells after 1 hr by Dual-Glo luciferase reporter assay; assay type: cell-based
[8] = Solubility of the compound in dextrose-water solution at pH 6.5 after 5 mins; assay type: physicochemical; settings: buffer, pH 6.5, 5 min
In short: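 1 mL of 5% dextrose in water is brought to pH 6.5 with 3 μl 2 N HCl. Solid is added in 0.5 mg portions, then 0.1 mg near saturation. Each addition is vortexed 40 s and sonicated 30 s at 37.5°C, then held 5 min at 37.5°C and judged visually.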

Homo sapiens [9] = species: Homo sapiens; assay: Non-competitive inhibition of chymotryptic-like activity of human 20S proteasome using Suc-LLVY-AMC as substrate at 1.25 to 5 uM
In short: (§2)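 Kinetics: purified human 20S proteasome with vehicle or inhibitor at 1.25, 2.5 or 5 μM across varying Suc-LLVY-AMC concentrations. Velocity is followed by AMC fluorescence as in the activity assay. Vmax and Km come from Michaelis-Menten fits with a Lineweaver-Burk plot.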

Homo sapiens [10] = species: Homo sapiens; assay: Non-competitive inhibition of chymotryptic-like activity of human 20S proteasome using Suc-LLVY-AMC as substrate; in short: as §2

Row | SMILES | IC50 [1] [µM] | further results
1 | CCOC(=O)[C@]1(c2ccccc2)N=C(c2ccccc2)N(Cc2ccccc2)[C@@H]1c1ccc(NS(=O)(=O)c2ccccc2)cc1 (racemic) | 1.08 | –
2 | CCOC(=O)[C@]1(c2ccccc2)N=C(c2ccc(Br)cc2)N(Cc2ccccc2)[C@@H]1c1ccccc1 (racemic) | 3.19 | –
3 | CCOC(=O)[C@]1(c2ccccc2)N=C(c2ccc(OC)cc2)N(Cc2ccccc2)[C@@H]1c1ccc(NCc2ccc(O)cc2)cc1 (racemic) | 0.54 | viability at 10 µM (THP-1 [2]): 23%; viability at 10 µM (THP-1 [3]): 36%
4 | CCOC(=O)[C@]1(c2ccccc2)N=C(c2ccc(OC)cc2)N(Cc2ccccc2)[C@@H]1c1ccc(NS(=O)(=O)C2CC2)cc1 (racemic) | 0.91 | –
5 | CCOC(=O)[C@]1(c2ccccc2)N=C(c2ccccc2)N(Cc2ccccc2)[C@@H]1c1ccc(SC)cc1 (racemic) | 2.77 | –
6 | CCOC(=O)[C@]1(c2ccccc2)N=C(c2ccccc2)N(Cc2ccccc2)[C@@H]1c1ccc(Cl)cc1 | 2.23 | –
7 | CCOC(=O)[C@]1(c2ccccc2)N=C(c2ccccc2)N(Cc2ccc(OC)cc2)[C@@H]1c1ccccc1 | 2.73 | –
8 | CCOC(=O)[C@]1(c2ccccc2)N=C(c2ccc(OC)cc2)N(Cc2ccccc2)[C@@H]1c1ccc(C#N)cc1 (racemic) | > 10 | –
9 | CCOC(=O)[C@]1(c2ccccc2)N=C(c2ccccc2)N(Cc2ccc(F)cc2)[C@@H]1c1ccccc1 | 3.71 | –
10 | CCOC(=O)[C@]1(c2ccccc2)N=C(c2ccccc2)N(Cc2ccccc2)[C@@H]1c1ccc(N)cc1 | 3.52 | –
11 | CCOC(=O)[C@]1(c2ccccc2)N=C(c2ccccc2)N(Cc2ccccc2)[C@@H]1c1ccc(S(C)(=O)=O)cc1 (racemic) | > 10 | –
12 | CCOC(=O)[C@]1(c2ccccc2)N=C(c2ccccc2)N(Cc2ccccc2)[C@@H]1c1ccc(NCc2ccccc2)cc1 (racemic) | 0.47 | –
13 | CCOC(=O)[C@]1(c2ccccc2)N=C(c2ccc(OC)cc2)N(Cc2ccccc2)[C@@H]1c1ccc(NS(=O)(=O)N(C)C)cc1 (racemic) | 1.22 | –
14 | CCOC(=O)[C@]1(c2ccccc2)N=C(c2ccc(OC)cc2)N(Cc2ccccc2)[C@@H]1c1ccc(NS(=O)(=O)c2ccccc2)cc1 (racemic) | 0.58 | –
15 | CCOC(=O)[C@]1(c2ccccc2)N=C(c2ccc(OC)cc2)N(Cc2ccccc2)[C@@H]1c1ccc(NS(=O)(=O)Cc2ccccc2)cc1 | 1.08 | –
16 | CC(C)C[C@H](NC(=O)[C@H](Cc1ccccc1)NC(=O)c1cnccn1)B(O)O [BORTEZOMIB] | – | IC50 [4]: 0.005 µM; viability at 0.5 µM (THP-1 [5]): 68%; viability at 0.5 µM (THP-1 [6]): < 5%
17 | c1ccc(CN2C(c3ccccc3)=N[C@H](c3ccccc3)[C@H]2c2ccccc2)cc1 | 1.4 | IC50 [7]: 4.6 µM
18 | CCOC(=O)[C@]1(c2ccccc2)N=C(c2ccc(OC)cc2)N(Cc2ccccc2)[C@@H]1c1ccc(N)cc1 (racemic) | 1.97 | viability at 10 µM (THP-1 [2]): 44%; viability at 10 µM (THP-1 [3]): 98%
19 | CCOC(=O)[C@]1(c2ccccc2)N=C(c2ccccc2)N(C(C)=O)[C@@H]1c1ccccc1 | > 10 | –
20 | c1ccc(CN2C(c3ccccc3)=N[C@@H](c3ccccc3)[C@H]2c2ccccc2)cc1 | > 10 | IC50 [7]: > 10 µM
21 | CCOC(=O)[C@]1(c2ccccc2)N=C(c2ccc(OC)cc2)N(Cc2ccccc2)[C@@H]1c1ccc(NCC2CCCCC2)cc1 (racemic) | 0.13 | viability at 10 µM (THP-1 [2]): 4%; viability at 10 µM (THP-1 [3]): 5%
22 | CCOC(=O)[C@]1(c2ccccc2)N=C(c2ccccc2)N(S(=O)(=O)c2ccc(C)cc2)[C@@H]1c1ccccc1 | > 10 | –
23 | CCOC(=O)[C@]1(c2ccccc2)N=C(c2ccc(OC)cc2)N(Cc2ccccc2)[C@@H]1c1ccc(NS(=O)(=O)c2ccc(OC)cc2OC)cc1 (racemic) | 0.53 | –

Row | SMILES | IC50 [1] [µM] | further results
24 | c1ccc(CN2CCN=C2c2ccccc2)cc1 | > 10 | IC50 [7]: > 10 µM
25 | CCOC(=O)[C@]1(c2ccccc2)N=C(c2ccccc2)N(Cc2ccccc2)[C@@H]1c1ccc([N+](=O)[O-])cc1 | 6.71 | –
26 | CCOC(=O)[C@]1(c2ccccc2)N=C(c2ccc(OC)cc2)N(Cc2ccccc2)[C@@H]1c1ccc(NC(=O)c2ccccc2)cc1 (racemic) | 1.44 | –
27 | CCOC(=O)[C@]1(c2ccccc2)N=C(c2ccccc2)N(Cc2ccc(Cl)cc2)[C@@H]1c1ccccc1 | 2.02 | solubility [8]: < 0.5 mg/mL
28 | CCOC(=O)[C@]1(c2ccccc2)N=C(c2ccccc2)N[C@@H]1c1ccccc1 | > 10 | –
29 | CCOC(=O)[C@]1(c2ccccc2)N=C(c2ccc(OC)cc2)N(Cc2ccccc2)[C@@H]1c1ccc(NC(C)=O)cc1 (racemic) | 2.17 | –
30 | CCOC(=O)[C@]1(c2ccccc2)N=C(c2ccccc2)N(Cc2ccc(Br)cc2)[C@@H]1c1ccccc1 | 1.9 | solubility [8]: < 0.5 mg/mL
31 | COC(=O)[C@]1(c2ccccc2)N=C(c2ccccc2)N(Cc2ccccc2)[C@@H]1c1ccccc1 | 5.4 | IC50 [7]: 7.5 µM
32 | CCOC(=O)[C@]1(c2ccccc2)N=C(c2ccccc2)N(C(=O)c2ccccc2)[C@@H]1c1ccccc1 | > 10 | –
33 | CCOC(=O)[C@]1(c2ccccc2)N=C(c2ccccc2)N(Cc2ccco2)[C@@H]1c1ccccc1 | 7.04 | –
34 | CCOC(=O)[C@]1(c2ccccc2)N=C(c2ccc(OC)cc2)N(Cc2ccccc2)[C@@H]1c1ccc(C(N)=O)cc1 (racemic) | > 10 | –
35 | NC(=O)[C@]1(c2ccccc2)N=C(c2ccccc2)N(Cc2ccccc2)[C@@H]1c1ccccc1 | > 10 | IC50 [7]: > 20 µM
36 | CCOC(=O)[C@]1(c2ccccc2)N=C(c2ccc(OC)cc2)N(Cc2ccccc2)[C@@H]1c1ccc(NCc2cc(OC)c(OC)c(OC)c2)cc1 (racemic) | 0.37 | viability at 10 µM (THP-1 [2]): 24%; viability at 10 µM (THP-1 [3]): 34%
37 | c1ccc(Cn2c(-c3ccccc3)nc(-c3ccccc3)c2-c2ccccc2)cc1 | > 10 | IC50 [7]: > 10 µM
38 | O=C(OCCO)[C@]1(c2ccccc2)N=C(c2ccccc2)N(Cc2ccccc2)[C@@H]1c1ccccc1 (racemic) | 3.2 | IC50 [7]: 10.9 µM
39 | CCOC(=O)[C@]1(c2ccccc2)N=C(c2ccccc2)N(Cc2ccccc2)[C@@H]1c1ccco1 | 6.13 | –
40 | CCOC(=O)[C@]1(c2ccccc2)N=C(c2ccc(OC)cc2)N(Cc2ccccc2)[C@@H]1c1ccc(NC(=N)N)cc1 (racemic) | 0.63 | –
41 | CCOC(=O)[C@]1(c2ccccc2)N=C(c2ccc(OC)cc2)N(Cc2ccccc2)[C@@H]1c1ccc(NCc2ccccc2)cc1 (racemic) | – | viability at 10 µM (THP-1 [2]): 4%; viability at 10 µM (THP-1 [3]): 19%; inhibition (Homo sapiens [9]): Active
42 | CCOC(=O)[C@]1(c2ccccc2)N=C(c2ccc(OC)cc2)N(Cc2ccccc2)[C@@H]1c1ccccc1 (racemic) | 1.27 | –
43 | CCOC(=O)[C@]1(c2ccccc2)N=C(c2ccccc2)N(Cc2ccccc2)[C@@H]1c1ccncc1 | > 10 | –
44 | CCOC(=O)[C@]1(c2ccccc2)N=C(c2ccccc2)N(Cc2ccccc2)[C@@H]1c1ccc(C(F)(F)F)cc1 | 4.81 | –
45 | O=C(OCc1ccccc1)[C@]1(c2ccccc2)N=C(c2ccccc2)N(Cc2ccccc2)[C@@H]1c1ccccc1 | 2.4 | IC50 [7]: 3.5 µM
46 | CCOC(=O)[C@]1(c2ccccc2)N=C(c2ccccc2)N(Cc2ccccc2)[C@@H]1c1ccccc1 | 2.58 | inhibition (Homo sapiens [10]): Active; IC50 [7]: 2.5 µM; Activity (THP-1 [3]): Active; solubility [8]: 1.91 mg/mL (≈ 4150 µM)
